Counter-ions that a name gives are not always drawn.
Legend:
Bel-7402 = experiment: Antiproliferative activity against human Bel7402 incubated for 72 hrs by MTT assay; assay type: functional, cell-based; conditions: Bel-7402, 72 h
Procedure, shortened: (§1)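 Bel-7402 and its 5-FU-resistant subline were kept in RPMI-1640 with 10% FBS and 1% penicillin/streptomycin at 37 °C under 5% CO2. Cells were seeded at 5000 per well and left for 12 h, then exposed to a concentration series for 72 h. MTT stock (5 mg/mL) was added for 4 h and the product dissolved in DMSO. OD was read at 570 nm and IC50 obtained by curve fitting.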

Bel7402/5-FU [1] = experiment: Antiproliferative activity against human Bel7402/5-FU incubated for 72 hrs by MTT assay; assay type: functional, cell-based; procedure, shortened: as §1
[2] = Oral bioavailability in mouse at 100 mg/kg; assay type: ADME, organism-based; conditions: in vivo
[3] = Oral bioavailability in canine at 100 mg/kg; assay type: ADME, organism-based, Canis lupus familiaris; conditions: dog, in vivo
Bel7402/5-FU [4] = experiment: Induction of apoptosis in human Bel7402/5-FU assessed as viable cells at 5 uM incubated for 48 hrs by annexinV-FITC/propidium iodide staining based flow cytometry (reference value: 96.9 %)
Bel7402/5-FU [5] = experiment: Induction of apoptosis in human Bel7402/5-FU assessed as necrotic cells at 5 uM incubated for 48 hrs by annexinV-FITC/propidium iodide staining based flow cytometry (reference value: 0.157 %)
Bel7402/5-FU [6] = experiment: Induction of apoptosis in human Bel7402/5-FU assessed as late apoptotic cells at 5 uM incubated for 48 hrs by annexinV-FITC/propidium iodide staining based flow cytometry (reference value: 0.945 %)
Bel7402/5-FU [7] = experiment: Induction of apoptosis in human Bel7402/5-FU assessed as early apoptotic cells at 5 uM incubated for 48 hrs by annexinV-FITC/propidium iodide staining based flow cytometry (reference value: 20.1 %)

| Compound | IC50 (Bel-7402) [µM] | IC50 (Bel7402/5-FU [1]) [µM] | other results |
| --- | --- | --- | --- |
| C=C1C(=O)O[C@H]2[C@H]1CC/C(COC(=O)Cn1cc(F)c(=O)n(Cc3ccc(Cl)cc3)c1=O)=C\CC[C@@]1(C)O[C@@H]21 | 2.56 | 2.42 |  |
| C/C1=C\CC[C@@]2(C)O[C@H]2[C@H]2OC(=O)[C@@H](CN(C)C)[C@@H]2CC1 |  |  | bioavailability [2]: 70%; bioavailability [3]: 70% |
| C=C1C(=O)O[C@@H]2C3O[C@]3(C)CC/C=C(\C)CC[C@@H]12 (stereo partly drawn) | 8.62 | 13 | viability at 5 µM (Bel7402/5-FU [4]): 94.3%; Activity (Bel7402/5-FU [5]): 1.29%; Activity (Bel7402/5-FU [6]): 2.52%; Activity (Bel7402/5-FU [7]): 1.75% |
| C=C1C(=O)O[C@H]2[C@H]1CC/C(COC(=O)CCC(=O)N1CCN(C(=O)Cn3cc(F)c(=O)[nH]c3=O)CC1)=C\CC[C@@]1(C)O[C@@H]21 | > 20 | > 20 |  |
| C=C1C(=O)O[C@H]2[C@H]1CC/C(COC(=O)CCC(=O)N1CCN(C(=O)Cn3cc(F)c(=O)n(Cc4ccccc4)c3=O)CC1)=C\CC[C@@]1(C)O[C@@H]21 | > 20 | > 20 |  |
| C=C1C(=O)O[C@H]2[C@H]1CC/C(COC(=O)Cn1cc(F)c(=O)n(Cc3ccc(Br)cc3)c1=O)=C\CC[C@@]1(C)O[C@@H]21 | 2.67 | 3.24 |  |
| C=C1C(=O)O[C@H]2[C@H]1CC/C(COC(=O)Cn1cc(F)c(=O)n(Cc3c(F)cccc3F)c1=O)=C\CC[C@@]1(C)O[C@@H]21 | 4.5 | 4.98 |  |
| C=C1C(=O)O[C@H]2[C@H]1CC/C(COC(=O)Cn1cc(F)c(=O)n(Cc3cc(F)ccc3F)c1=O)=C\CC[C@@]1(C)O[C@@H]21 | 3.06 | 4.61 |  |
| C=C1C(=O)O[C@H]2[C@H]1CC/C(COC(=O)CCC(=O)NCCCCCCNC(=O)Cn1cc(F)c(=O)n(Cc3ccccc3)c1=O)=C\CC[C@@]1(C)O[C@@H]21 | 18.3 | 16.2 |  |
| C=C1C(=O)O[C@H]2[C@H]1CC/C(COC(=O)Cn1cc(F)c(=O)n(Cc3ccc(F)cc3)c1=O)=C\CC[C@@]1(C)O[C@@H]21 | 2.73 |  |  |
| C=C1C(=O)O[C@H]2[C@H]1CC/C(COC(=O)Cn1cc(F)c(=O)n(Cc3ccccc3F)c1=O)=C\CC[C@@]1(C)O[C@@H]21 | 3.77 | 3.83 |  |
| C=C1C(=O)O[C@H]2[C@H]1CC/C(COC(=O)Cn1cc(F)c(=O)n(CCC)c1=O)=C\CC[C@@]1(C)O[C@@H]21 | 8.58 | 9.11 |  |
| C=C1C(=O)O[C@H]2[C@H]1CC/C(Cn1cc(Cn3cc(F)c(=O)n(Cc4ccc(F)cc4)c3=O)nn1)=C\CC[C@@]1(C)O[C@@H]21 | 4.91 | 4.86 |  |
| O=c1[nH]cc(F)c(=O)[nH]1 [FLUOROURACIL] | 7.36 | > 400 | viability at 5 µM (Bel7402/5-FU [4]): 27.4%; Activity (Bel7402/5-FU [5]): 2.164%; Activity (Bel7402/5-FU [6]): 0.073%; Activity (Bel7402/5-FU [7]): 1.85% |
| C=C1C(=O)O[C@H]2[C@H]1CC/C(Cn1cc(Cn3cc(F)c(=O)[nH]c3=O)nn1)=C\CC[C@@]1(C)O[C@@H]21 | > 20 | > 20 |  |
| C=C1C(=O)O[C@H]2[C@H]1CC/C(COC(=O)Cn1cc(F)c(=O)n(C)c1=O)=C\CC[C@@]1(C)O[C@@H]21 | 9.4 | 11.7 |  |
| C=C1C(=O)O[C@H]2[C@H]1CC/C(COC(=O)Cn1cc(F)c(=O)n(Cc3ccc(F)cc3F)c1=O)=C\CC[C@@]1(C)O[C@@H]21 | 3.67 | 5.01 |  |
| C=C1C(=O)O[C@H]2[C@H]1CC/C(COC(=O)Cn1cc(F)c(=O)n(Cc3cccc(F)c3)c1=O)=C\CC[C@@]1(C)O[C@@H]21 | 2.53 | 3.7 |  |
| C=C1C(=O)O[C@H]2[C@H]1CC/C(COC(=O)Cn1cc(F)c(=O)n(Cc3ccccc3)c1=O)=C\CC[C@@]1(C)O[C@@H]21 | 3.98 | 4.27 |  |
| C=C1C(=O)O[C@H]2[C@H]1CC/C(COC(=O)CCC(=O)NCCCCCCNC(=O)Cn1cc(F)c(=O)[nH]c1=O)=C\CC[C@@]1(C)O[C@@H]21 | > 20 | > 20 |  |
| COc1cccc2c1C(=O)c1c(O)c3c(c(O)c1C2=O)C[C@@](O)(C(=O)CO)C[C@@H]3O[C@H]1C[C@H](N)[C@H](O)[C@H](C)O1 [DOXORUBICIN HYDROCHLORIDE] |  | 8.36 |  |
| C=C1C(=O)O[C@H]2[C@H]1CC/C(COC(=O)Cn1cc(F)c(=O)n(Cc3ccc(F)c(F)c3)c1=O)=C\CC[C@@]1(C)O[C@@H]21 | 2.7 | 4.48 |  |
| C=C1C(=O)O[C@H]2[C@H]1CC/C(COC(=O)CCC(=O)OCn1cc(F)c(=O)[nH]c1=O)=C\CC[C@@]1(C)O[C@@H]21 | > 20 | > 20 |  |
| C=C1C(=O)O[C@H]2[C@H]1CC/C(COC(=O)Cn1cc(F)c(=O)[nH]c1=O)=C\CC[C@@]1(C)O[C@@H]21 | > 20 | > 20 |  |
| C=C1C(=O)O[C@H]2[C@H]1CC/C(COC(=O)Cn1cc(F)c(=O)n(Cc3ccc([N+](=O)[O-])cc3)c1=O)=C\CC[C@@]1(C)O[C@@H]21 | 4.07 | 4.34 |  |
| C=C1C(=O)O[C@H]2[C@H]1CC/C(Cn1cc(Cn3cc(F)c(=O)n(Cc4ccccc4)c3=O)nn1)=C\CC[C@@]1(C)O[C@@H]21 | 9.16 | 8.84 |  |
